According to ChEMBL document CHEMBL1240390, “Activity of dalbavancin against Bacillus anthracis in vitro and in a mouse inhalation anthrax model” (Antimicrob Agents Chemother, 2010):
In brackets after ≈: the same amount, converted by molar mass.

What was measured:
Bacillus anthracis [1] = assay: Antimicrobial activity against Bacillus anthracis after 18-24 hrs by broth microdilution method; format: functional
Bacillus anthracis [2] = assay: Antimicrobial activity against Bacillus anthracis str. Ames infected in BALB/c mouse assessed as mouse survival at 30 mg/kg, ip bid administered 24 hrs post infection for 14 days measured after 42 days; format: functional; settings: route intraperitoneal
[3] = AUC (0-infinity) in ICR mouse at 5 mg/kg, iv; format: ADME, organism-based; set-up: time infinity, dose 5 mg/kg, route intravenous; settings: plasma
How it was run: (§1)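 Female ICR mice, 23 to 27 g, given single 5 or 20 mg/kg doses i.p. or i.v. (tail vein) in 5% glucose. Plasma was taken by cardiac puncture under halothane at 0.08 to 144 h, with 3 mice per route, dose and time point. Total drug was measured by microbiological agar diffusion assay; parameters came from noncompartmental analysis.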

[4] = Cmax in ICR mouse at 5 mg/kg, ip after 2 hrs; format: ADME, organism-based; set-up: dose 5 mg/kg, route intraperitoneal; settings: in vivo; how it was run: as §1
[5] = AUC (0-infinity) in ICR mouse at 20 mg/kg, iv; format: ADME, organism-based; set-up: time infinity, dose 20 mg/kg, route intravenous; settings: plasma; how it was run: as §1
[6] = Ratio of fCmax in ICR mouse at 20 mg/kg, ip single dose after 2 hrs to MIC for Bacillus anthracis Ames; format: functional; settings: route intraperitoneal
How it was run: (§2)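 Female ICR mice (23 to 27 g) received a single i.p. dose of 5 or 20 mg/kg in 5% glucose. Plasma was taken by cardiac puncture from 0.08 to 144 h, with 3 mice per dose and time point. Total drug was measured by microbiological agar diffusion, and parameters were derived noncompartmentally. Free values assume 1.6% unbound and are divided by the Ames-strain MIC.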

Mus musculus [7] = assay: fCmax in ICR mouse at 5 mg/kg, ip after 2 hrs; format: ADME, organism-based; set-up: dose 5 mg/kg, route intraperitoneal; settings: in vivo
Bacillus anthracis [8] = assay: Antimicrobial activity against Bacillus anthracis str. Ames infected in BALB/c mouse prophylaxis model assessed as mouse survival at 120 mg/kg, ip administered 36 hrs post infection every 72 hrs for 14 days measured after 42 days; format: functional; settings: route intraperitoneal
Bacillus anthracis [9] = assay: Antimicrobial activity against Bacillus anthracis str. Ames after 18-24 hrs by broth microdilution method; format: functional
[10] = Ratio of fAUC in ICR mouse at 20 mg/kg, ip to MIC against Bacillus anthracis Ames; format: functional; settings: route intraperitoneal; how it was run: as §2
[11] = Cmax in ICR mouse at 20 mg/kg, ip after 2 hrs; format: ADME, organism-based; set-up: dose 20 mg/kg, route intraperitoneal; settings: in vivo; how it was run: as §1
Mus musculus [12] = assay: T>MIC in ICR mouse at 20 mg/kg, ip; format: ADME, organism-based; set-up: dose 20 mg/kg, route intraperitoneal; settings: in vivo
Mus musculus [13] = assay: fAUC in ICR mouse at 20 mg/kg, ip; format: ADME, organism-based; set-up: dose 20 mg/kg, route intraperitoneal; settings: in vivo
Bacillus anthracis [14] = assay: Antimicrobial activity against Bacillus anthracis str. Ames infected in BALB/c mouse prophylaxis model assessed as mouse survival at >=30 mg/kg, ip administered 24 hrs post infection every 36 hrs for 14 days measured after 42 days; format: functional
[15] = Plasma concentration in ICR mouse at 20 mg/kg, ip after 6 days; format: ADME, organism-based; set-up: dose 20 mg/kg, route intraperitoneal; how it was run: as §1
[16] = AUC (0-infinity) in ICR mouse at 5 mg/kg, ip; format: ADME, organism-based; set-up: dose 5 mg/kg, route intraperitoneal, time infinity; settings: plasma; how it was run: as §1
[17] = Half life in ICR mouse at 20 mg/kg, ip; format: ADME, organism-based; set-up: dose 20 mg/kg, route intraperitoneal; settings: in vivo; how it was run: as §1
[18] = Ratio of fCmax in ICR mouse at 5 mg/kg, ip after 2 hrs to MIC for Bacillus anthracis Ames; format: functional; settings: route intraperitoneal; how it was run: as §2
Mus musculus [19] = assay: T>MIC in ICR mouse at 5 mg/kg, ip; format: ADME, organism-based; set-up: dose 5 mg/kg, route intraperitoneal; settings: in vivo
[20] = Half life in ICR mouse at 5 mg/kg, ip; format: ADME, organism-based; set-up: dose 5 mg/kg, route intraperitoneal; settings: in vivo; how it was run: as §1
[21] = AUC in patient with skin and soft tissue infections at 1000 mg, iv after 7 days; format: ADME, organism-based; settings: human, plasma
Bacillus anthracis [22] = assay: Antimicrobial activity against Bacillus anthracis str. Ames infected in BALB/c mouse prophylaxis model assessed as mouse survival at 60 mg/kg, ip administered 48 hrs post infection every 36 hrs for 14 days measured after 42 days; format: functional; settings: route intraperitoneal
[23] = AUC (0-infinity) in ICR mouse at 20 mg/kg, ip; format: ADME, organism-based; set-up: time infinity, dose 20 mg/kg, route intraperitoneal; settings: plasma; how it was run: as §1
Bacillus anthracis [24] = assay: Antimicrobial activity against Bacillus anthracis str. Ames infected in BALB/c mouse prophylaxis model assessed as mouse survival at >=15 mg/kg, ip administered 24 hrs post infection every 36 hrs for 14 days measured after 42 days; format: functional
Mus musculus [25] = assay: fAUC in ICR mouse at 5 mg/kg, ip; format: ADME, organism-based; set-up: dose 5 mg/kg, route intraperitoneal; settings: in vivo
Mus musculus [26] = assay: fCmax in ICR mouse at 20 mg/kg, ip after 2 hrs; format: ADME, organism-based; set-up: dose 20 mg/kg, route intraperitoneal; settings: in vivo
Bacillus anthracis [27] = assay: Antimicrobial activity against Bacillus anthracis str. Ames infected in BALB/c mouse prophylaxis model assessed as mouse survival at 120 mg/kg, ip administered 48 hrs post infection every 72 hrs for 14 days measured after 42 days; format: functional; settings: route intraperitoneal
Bacillus anthracis [28] = assay: Antimicrobial activity against Bacillus anthracis str. Ames infected in BALB/c mouse prophylaxis model assessed as mouse survival at 60 mg/kg, ip administered 36 hrs post infection every 36 hrs for 14 days measured after 42 days; format: functional; settings: route intraperitoneal
[29] = Ratio of fAUC in ICR mouse at 5 mg/kg, ip to MIC against Bacillus anthracis Ames; format: functional; settings: route intraperitoneal; how it was run: as §2

## CN[C@H](CC(C)C)C(=O)N[C@H]1C(=O)N[C@@H](CC(N)=O)C(=O)N[C@H]2C(=O)N[C@H]3C(=O)N[C@H](C(=O)N[C@H](C(=O)O)c4cc(O)cc(O)c4-c4cc3ccc4O)[C@H](O)c3ccc(c(Cl)c3)Oc3cc2cc(c3O[C@@H]2O[C@H](CO)[C@@H](O)[C@H](O)[C@H]2O[C@H]2C[C@](C)(N)[C@H](O)[C@H](C)O2)Oc2ccc(cc2Cl)[C@H]1O [VANCOMYCIN]
Bacillus anthracis [1]
  MIC: 2 µg/mL (≈ 1.38 µM)

## CN[C@H]1C(=O)N[C@@H]2Cc3ccc(cc3)Oc3cc4cc(c3O[C@@H]3O[C@H](C(=O)O)[C@@H](O)[C@H](O)[C@H]3NC(=O)CCCCCCCCC(C)C)Oc3ccc(cc3Cl)[C@@H](O)[C@@H]3NC(=O)[C@H](NC(=O)[C@@H]4NC(=O)[C@@H](NC2=O)c2cc(cc(O)c2Cl)Oc2cc1ccc2O)c1ccc(O)c(c1)-c1c(O[C@H]2O[C@H](CO)[C@@H](O)[C@H](O)[C@@H]2O)cc(O)cc1[C@@H](C(=O)NCCCN(C)C)NC3=O [DALBAVANCIN]
Bacillus anthracis [2]
  Activity: 100%
[3]
  AUC(0-inf): 200 µg·h/mL
[4]
  Cmax: 15200 ng/mL
[5]
  AUC(0-inf): 1070 µg·h/mL
[6]
  Ratio: 19
Mus musculus [7]
  fCmax: 0.24 mg/L
Bacillus anthracis [8]
  Activity: 70%
Bacillus anthracis [9]
  MIC: 0.06 µg/mL (≈ 0.033 µM)
[10]
  Ratio: 227
[11]
  Cmax: 71300 ng/mL
Mus musculus [12]
  T>MIC: 38 h
Mus musculus [13]
  fAUC: 13.6 µg·h/mL
Bacillus anthracis [14]
  Activity: 80%
[15]
  concentration at 144 h: ≥ 400 ng/mL
[16]
  AUC(0-inf): 176 µg·h/mL
Bacillus anthracis [1]
  MIC50: 0.06 µg/mL (≈ 0.033 µM)
  MIC90: 0.25 µg/mL (≈ 0.138 µM)
[17]
  half-life: 53.4 h
[18]
  Ratio: 4
Mus musculus [19]
  T>MIC: 17.8 h
[20]
  half-life: 53.4 h
[21]
  AUC at 168 h: 756 µg·h/mL
Bacillus anthracis [22]
  Activity: 70%
[23]
  AUC(0-inf): 848 µg·h/mL
Bacillus anthracis [24]
  Activity: 80%
Mus musculus [25]
  fAUC: 2.8 µg·h/mL
Mus musculus [26]
  fCmax: 1.14 mg/L
Bacillus anthracis [27]
  Activity: 70%
Bacillus anthracis [28]
  Activity: 70%
[29]
  Ratio: 46.7
